Hits are enriched below; roughly 1.1% of the tested compounds scored in any of these assays.
Calpain2 inh: blocks pig calpain II enzyme activity. purified calpain II, fluorogenic peptide substrate, 30 min. 220,000 compounds, 0.37% hits. inhibition, % at 16 µM;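 active means inhibition above about 50%, limit read from the data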
Furin inh: inhibitors of human furin; purified furin, fluorogenic substrate cleavage; inhibition, % at 20 µM or 30 µM; 220,000 compounds, 0.061% hits; in the data active means inhibition above about 25%
Target sequence (P09958 108-714 limits assumed): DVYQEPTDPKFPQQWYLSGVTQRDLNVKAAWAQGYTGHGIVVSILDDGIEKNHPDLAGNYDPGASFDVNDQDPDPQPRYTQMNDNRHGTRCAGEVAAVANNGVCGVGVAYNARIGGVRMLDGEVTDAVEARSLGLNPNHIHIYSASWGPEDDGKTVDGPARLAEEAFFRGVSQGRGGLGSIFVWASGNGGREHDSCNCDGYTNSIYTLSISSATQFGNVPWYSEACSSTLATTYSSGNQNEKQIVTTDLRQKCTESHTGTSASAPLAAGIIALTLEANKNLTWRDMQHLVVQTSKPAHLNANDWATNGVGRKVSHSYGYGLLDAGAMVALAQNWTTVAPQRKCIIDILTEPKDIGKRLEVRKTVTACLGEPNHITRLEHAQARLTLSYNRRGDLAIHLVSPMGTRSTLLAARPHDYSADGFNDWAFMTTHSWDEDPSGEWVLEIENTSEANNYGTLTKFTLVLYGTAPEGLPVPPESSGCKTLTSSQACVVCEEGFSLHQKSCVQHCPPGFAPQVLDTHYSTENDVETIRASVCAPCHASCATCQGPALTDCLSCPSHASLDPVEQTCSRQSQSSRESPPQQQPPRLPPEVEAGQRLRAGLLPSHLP
NCF1 inh: inhibitors of human p47phox binding | P14598 | p47phox/p22phox peptide binding, fluorescence polarization, 2 h | inhibition, % at 24.7 µM | 220,000 compounds, 0.53% hits | AID 1274;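 active means inhibition above about 30%, limit read from the data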;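 further: 0% = p47phox with labelled peptide and 100% = labelled peptide alone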
RBBP9 inhibitor: human RBBP9 hydrolase inhibition; recombinant RBBP9, FP-Rh probe fluorescence polarization; 220,000 compounds, 0.2% hits; AID 1515; inhibition, % at 7.94 µM; O75884;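 active means inhibition above the campaign mean of all tested compounds plus 3 SD, cut at about 14% in these data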;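 further: plate controls were DMSO wells with RBBP9 for no effect and wells lacking RBBP9 protein for full effect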
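Measured by – fluorescence polarization · Test system – RBBP9 protein · Input – 2.5 µM RBBP9 dispensing solution, before mixing · Measure – percent inhibition from mP, scaled between DMSO and no-protein wells · Benchmarks – DMSO-treated enzyme wells and wells lacking RBBP9 · Times – preincubation 30 min plus labeling 45 min at 25 °C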
Starred values were filed as active, the others as inactive; i = inactive; nt = no result given; + = active, no number.

SMILES	Calpain2 inh	Furin inh	NCF1 inh	RBBP9 inhibitor
CCc1cc2c(=O)c(-c3nc(C)cs3)coc2cc1OC(C)C(=O)NCCO (stereo not drawn)	54.7*	-7.2	4.7	3.2
COc1cc(NC(=O)COc2ccccc2[N+](=O)[O-])ccc1NC(=O)c1cccs1	-21.9	-19.2	51.9*	-13.6
COc1ccc(OC)c2c1C(=O)c1ccccc1C2=O	-2.9	-18.1	36.1*	-6.2
COc1c2c(c(C)c3c1C(=O)OC3)O[C@@]1(C)CC[C@@]3(O)C(C)(C)OC(=O)CC[C@]3(C)[C@H]1C2	-1.5	-39.5	6.0	nt
COc1cc(Cl)c(C)cc1NC(=O)CNC(C)c1ccccc1OC (stereo not drawn)	89.8*	-17.9	-20.7	-7.1
CCN1CCN(CCNC(=O)c2ccc3c(c2)N(Cc2ccc(F)cc2)C(=O)/C(=C/c2ccccc2)S3)CC1	-133.1	-19.6	62.4*	-8.1
COc1cc(NCCCCCCCN)c2ncccc2c1	17.1	-4.3	33.6*	1.8
COc1ccc(CNC(=O)c2c(O)c3cccc4c3n(c2=O)CCC4)cc1OC	-38.2	-22.3	54.2*	-7.7
CCCc1nc(SCC(=O)c2ccccc2)c2c(=O)n(C)c(=O)n(C)c2n1	52.7*	-26.5	-3.9	1.1
COc1ccc(OC)c(C(C)NC(=O)Nc2cccc(C(C)=O)c2)c1 (stereo not drawn)	13.4	-35.7	0.7	-5.0
O=C(O)/C=C/c1ccc(OCc2cccc(F)c2)cc1	-39.5	-32.0	-2.7	-8.6
CCOC(=O)NC(=O)c1cn(CCN(C)C)c(=O)[nH]c1=O	11.7	-5.3	1.1	-8.5
Cc1ccc(Nc2nc(-c3sc(NC(=O)c4cccc(Cl)c4)nc3C)cs2)cc1	-119.3	-8.0	-28.4	-8.7
O=C(O)c1ccc(Cl)c2c1C1C=CCC1C(c1ccccn1)N2 (stereo not drawn)	-48.3	-17.2	40.2*	-3.0
CCn1cc(C=C2C(=O)c3ccccc3C2=O)c2ccccc21	-19.2	-14.9	75.1*	-2.9
CC1(C)CC(=O)C(/C=N/n2cnc3ccccc3c2=O)=C(O)C1	-13.0	78.7*	-6.2	2.4
O=C(NNc1nc(N2CCOCC2)nc(N2CCOCC2)n1)Nc1ccc(Cl)cc1	-36.1	-19.4	-13.5	-4.2
N#C/C(=C\c1cc(Cl)c(OCc2ccc(Cl)cc2)c(Cl)c1)C(N)=O	-29.4	-22.3	-6.1	-3.6
O=C(O)CNc1ccc(S(=O)(=O)C(F)(F)F)cc1[N+](=O)[O-]	27.0	-7.7	-5.1	7.7
NC(=O)NCc1cccs1	-40.8	-33.8	7.4	-2.7
CCCCN=Cc1c(C)[nH]n(-c2ccccc2)c1=S	-8.5	-9.6	-4.4	-8.4
COC(=O)c1ccc(N2C(=O)CC(N3CCOCC3)C2=O)cc1 (stereo not drawn)	-0.2	-19.8	7.0	-4.7
C/C(=N/NS(=O)(=O)c1ccc(C)cc1)c1cccc(NC(=O)c2cccc(Cl)c2)c1	-94.2	-18.0	-3.1	-16.3
O=C(NCc1ccccc1)C1CCCN1S(=O)(=O)c1cccc2cccnc12 (stereo not drawn)	6.8	-8.7	47.0*	-7.1
COC(=O)c1ccc(COc2ccc3c(C)c(C)c(=O)oc3c2C)o1	0.7	-16.2	72.2*	-6.5
SMILES	Calpain2 inh	Furin inh	NCF1 inh	RBBP9 inhibitor
Cc1ccc(-c2nc(NCc3ccco3)c3ccccc3n2)cc1	60.6*	-1.1	-35.3	-10.4
COCCNC(=O)C1=NOC(Cn2cc(C#N)c(=O)n(C)c2=O)C1 (stereo not drawn)	-13.0	-18.2	-0.9	-9.1
O=C(O)CC(Cc1ccc(Cl)cc1)C(=O)Nc1ccc([N+](=O)[O-])cc1 (stereo not drawn)	69.3*	-7.4	-5.7	-2.3
CC(C)Cn1c(N)c(C(=O)COC(=O)c2ccc(Cl)cc2)c(=O)n(C)c1=O	81.2*	-17.2	-10.7	-11.3
Cc1ccc(C(=O)N2CCN(c3ncccn3)CC2)cc1S(=O)(=O)N1CCCCC1	-16.6	-5.3	-6.1	-3.8
COc1ccc(N)c2c1C(=O)c1ccccc1C2=O	-7.1	-14.5	-61.9	-7.2
CCc1c(C)c(C#N)c2[nH]c3ccccc3n2c1=S	-1.5	-8.2	30.3*	-8.3
Cc1ccc(N(C)S(=O)(=O)c2ccc(C)cc2)cc1	-3.9	-22.3	-18.2	-1.6
O=C(Nc1cccc(-c2cn3ccccc3n2)c1)C1CC1	-45.6	-23.4	67.0*	-7.5
CCOc1ccc(NC(=O)C(c2ccccn2)N(C(=O)CCl)c2ccc(OCC)cc2)cc1 (stereo not drawn)	-1.6	-16.1	-2.7	-2.1
O=C(CN1C(=O)/C(=C/c2cccc(Br)c2)SC1=S)Nc1cccnc1	-12.5	-12.3	-59.8	-6.1
CCC(NC(=O)Nc1ccc(O)cc1)(C(F)(F)F)C(F)(F)F	-2.4	-1.9	-0.2	24.0*
CN1CCc2cccc3c2[C@H]1Cc1ccc(O)c(O)c1-3	-35.2	-13.1	18.5	27.8*
CCCCSc1nnc2c(n1)OC(C(=O)c1ccccc1)Nc1ccccc1-2 (stereo not drawn)	65.1*	-11.2	13.1	-1.9
CCc1nc(SCC(=O)c2ccccc2)c2c(=O)n(C)c(=O)n(C)c2n1	10.3	-20.3	-4.2	2.3
COC(=O)C1CSC(C(=O)OC)N1C(=O)Nc1c(C)cccc1C (stereo not drawn)	-41.8	-15.3	-6.8	-7.1
CC1(C)CC(=O)C2=C(C1)N=C1SCCC(=O)N1C2c1cccc([N+](=O)[O-])c1 (stereo not drawn)	-23.8	-31.7	-3.6	4.7
Cc1ccc(NC(=O)Cn2c(O)c(N=NC(=O)c3ccncc3)c3ccccc32)cc1	-46.0	-31.1	11.7	-4.8
Cn1c(SCC(=O)Nc2ccc(Br)cc2)nc(O)cc1=O	0.1	-19.7	-47.9	-10.5
CC(C)c1ccc(OC(=O)NCCO)cc1	1.8	-8.9	41.1*	5.8
CC(C)(Oc1ccc(Cl)cc1)C(=O)N/N=C/c1cn[nH]c1-c1ccccc1	-48.0	-16.8	-5.0	-5.6
CNC(=O)C1CC(=O)N(CCc2ccc(OC)cc2)C(=Nc2ccc(OC)cc2)S1 (stereo not drawn)	-26.6	26.6*	-8.8	-0.7
O=C1Nc2ccccc2OCc2c1cccc2[N+](=O)[O-]	7.0	-20.3	4.0	7.0
Cc1ccc(S(=O)(=O)NCC(=O)OCC(=O)c2c(N)n(C)c(=O)n(C)c2=O)cc1	-4.6	-26.7	-12.3	-5.4
COc1ccc(CNc2nc3c(c(=O)n(Cc4ccc(Br)cc4)c(=O)n3C)n2C)cc1	88.5*	-35.0	-21.9	-10.2
CCN(CC)c1ccc(C(=O)NC(=S)Nc2cc(S(=O)(=O)N3CCOCC3)ccc2-n2cncn2)cc1	57.9*	11.4	-0.8	-13.8
Cc1ccccc1NC(=O)/C=C1\SC(=O)NC1=O	-1.1	-6.8	-1.4	-12.8
CC(C)c1ccc(/C=C/C2=NNC(=O)CC2)cc1	92.0*	-0.2	-0.5	-4.8
C/C(=N\OC(=O)c1c(-c2ccccc2Cl)noc1C)c1nccs1	11.8	-3.5	0.8	5.1
N#CC1=C(N)NC(SCc2ccccc2)=C(C#N)C12CCCC2	39.8	5.9	-6.8	-11.4

From PubChem
